Screens: PubChem, several laboratories
An excerpt weighted towards active compounds, which were near 0.74% of everything screened.
RGS8-Gao reg – modulates binding of RGS8 to human Galphao. actives 0.34% (n = 220,000). P09471. multiplexed bead flow cytometry; actives lie on both sides. response (percent of control binding), % at 10 µM; in the data active = response below about 60% or above about 140%; inactive = in between;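 note: Galphao activated as the GDP aluminium fluoride complex binding bead-coupled RGS8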
Target sequence (P09471 whole entry, looked up): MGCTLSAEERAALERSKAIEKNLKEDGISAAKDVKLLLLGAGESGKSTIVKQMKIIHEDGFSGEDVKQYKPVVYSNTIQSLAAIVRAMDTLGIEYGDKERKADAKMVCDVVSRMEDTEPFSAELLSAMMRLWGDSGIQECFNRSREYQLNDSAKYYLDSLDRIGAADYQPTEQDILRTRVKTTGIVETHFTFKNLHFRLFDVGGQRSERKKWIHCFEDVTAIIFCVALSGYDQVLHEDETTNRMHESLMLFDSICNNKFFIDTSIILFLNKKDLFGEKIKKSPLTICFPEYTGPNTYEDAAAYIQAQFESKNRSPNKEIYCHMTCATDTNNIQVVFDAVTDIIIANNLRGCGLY
Calb biofilm kill – mixture kills Candida albicans biofilm cells; C. albicans biofilm persisters + clotrimazole, fluorescence viability; primary screen in compound mixtures of four per well; actives 0.02% (n = 120,000); inhibition, % at 7.6 µM;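 active = inhibition above 30.3% in the primary screen of four-compound pools, then above 30% when the compound was retested; inconclusive = passed the primary limit but could not be retested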;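 note: compounds exposed to preformed 24 h biofilms for 48 h; 0% = untreated biofilm control and 100% = clotrimazole plus chlorhexidine kill blank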
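System: C. albicans CAF4-2 wild-type biofilms; Medium: RPMI/MOPS medium, pH 7.0; Reagent: Clotrimazole, 50 µg/mL; Times: biofilm formation 24 h, compound exposure 48 h, 37 °C; Detection: 2-h Alamar Blue fluorescence, 535/590 nm excitation/emission; Evaluation: percent inhibition of biofilm viability.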
RGS7-Gao reg – modulates binding of RGS7 to human Galphao; Multiplexed bead flow cytometry; actives lie on both sides; binding response (% of control), % at 10 µM; actives 0.35% (n = 220,000); in the data active = binding response below about 49% or above about 150%; inconclusive = no clear call, values can overlap the other calls; inactive = in between;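 note: fluorescent Galphao held in activated GDP-AlF4 state binding bead-coupled RGS7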
RGS16-Gao – regulators of human RGS16-Galphao interaction. O15492+P09471. bead-based flow cytometry RGS16-Galphao binding, fluorescence; actives lie on both sides. binding response (% of control), % at 10 µM. actives 0.38% (n = 220,000). AID 1441;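 note: Galphao activated by GDP with aluminum fluoride before binding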
RGS4-Gao reg – modulates binding of RGS4 to human Galphao; binding response (% of control), % at 10 µM; actives 0.33% (n = 220,000); P09471; Multiplexed bead flow cytometry; actives lie on both sides; in the data active = binding response below about 49% or above about 150%; inactive = in between;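 note: fluorescent Galphao activated with aluminum fluoride binding bead-coupled RGS4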
RGS4-Gao HTS – regulators of human RGS4-Galphao interaction | actives 99% (n = 1,600) | RGS4–Galpha-o binding response, % at 10 µM | AID 1504 | multiplexed bead flow cytometry, RGS–Galpha-o binding | shares compounds with RGS16-Gao;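 note: fluorescently labeled Galpha-o bound to GDP with aluminium fluoride binding biotinylated RGS beads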
Biotin-avidin – interferes with biotinylated probe binding to avidin beads | inhibition, % at 10 µM | 1,700 tested, under 10 active | shares compounds with RGS16-Gao | streptavidin beads, fluorescein-biotin binding, flow cytometry;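 active = inhibition above 50%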;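 note: median green fluorescence of gated singlet beads compared with DMSO control wells; 0% = DMSO wells and 100% = complete loss of bead fluorescence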
RGS8-Gao single – RGS8-Galphao interaction regulation, single point confirmation | shares compounds with RGS16-Gao | bead-based flow cytometry RGS8-Galphao binding, fluorescence; actives lie on both sides | binding response (% of control), % at 10 µM | actives 3% (n = 1,700) | AID 1836; in the data active = binding response below about 72% or above about 130%; inactive = in between;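 note: Galphao activated as GDP AlF4 complex before binding bead RGS8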
RGS7-Gao single – confirmation of regulators of human RGS7-Galphao interaction. shares compounds with RGS16-Gao. bead-based flow cytometry RGS7-Galphao binding; actives lie on both sides. response (percent of control binding), % at 10 µM. actives 7.8% (n = 1,700). AID 1837; in the data active = response below about 75% or above about 130%; inactive = in between;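 note: fluorescent Galphao activated with GDP and aluminum fluoride binding bead-coupled RGS7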
RGS16-Gao conf – RGS16-Galphao interaction regulation, single point confirmation | shares compounds with RGS16-Gao | bead-based flow cytometry, RGS16-Galphao binding; actives lie on both sides | response (% of control binding), % at 10 µM | actives 4% (n = 1,700) | AID 1838; in the data active = response below about 74% or above about 130%; inactive = in between;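 note: Galphao activated as the GDP aluminium fluoride complex binding bead-coupled RGS16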
RGS4-Gao confirm – RGS4-Galphao interaction regulation, single point confirmation | shares compounds with RGS16-Gao | RGS4-Galphao binding, multiplexed bead flow cytometry; actives lie on both sides | binding response (% of control), % at 10 µM | actives 4% (n = 1,700) | AID 1840; in the data active = binding response below about 74% or above about 130%; inactive = in between
RGS19-Gao conf – RGS19-Galphao interaction regulation, single point confirmation; shares compounds with RGS16-Gao; bead-based flow cytometry RGS19-Galphao binding; actives lie on both sides; response (percent of control binding), % at 10 µM; actives 5% (n = 1,700); AID 1841; in the data active = response below about 50% or above about 160%; inactive = in between;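 note: 100% = no compound control and 0% = blank background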
Target sequence (P09471 whole entry, looked up): as above
Target sequence (P49795 whole entry, looked up): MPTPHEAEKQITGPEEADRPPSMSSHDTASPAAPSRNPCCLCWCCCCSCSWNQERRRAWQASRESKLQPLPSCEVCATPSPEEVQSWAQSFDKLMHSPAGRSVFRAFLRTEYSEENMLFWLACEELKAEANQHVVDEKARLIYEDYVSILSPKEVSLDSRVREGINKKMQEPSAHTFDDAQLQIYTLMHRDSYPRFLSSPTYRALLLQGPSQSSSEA
* = called active by the depositor; ? = inconclusive; . = no result given; [ ] = dose if it differs, or a comment. Unless noted, the rule behind the calls is not given here.

SMILES	RGS8-Gao reg	Calb biofilm kill	RGS7-Gao reg	RGS16-Gao	RGS4-Gao reg	RGS4-Gao HTS	Biotin-avidin	RGS8-Gao single	RGS7-Gao single	RGS16-Gao conf	RGS4-Gao confirm	RGS19-Gao conf
O=C(NCCc1c[nH]c2ccccc12)c1c(Cl)nc2sccn12	17.3*	.	19.1*	2.2*	30.5*	.	-1.0	114.1	125.0	108.6	109.8	102.8
Cn1c(=O)cc(SCC(=O)N2CCCC2)c2ccccc21	100.8	.	101.2	93.9	97.7	.	.	.	.	.	.	.
COc1ccc(-n2c(SCC(N)=O)nc3nc4c(cc3c2=O)COC(C)(C)C4)cc1	85.8	.	79.5	77.8	76.2	.	.	.	.	.	.	.
O=C(/C=C/c1ccc(O)cc1)c1ccccc1	101.7	4.0	?	101.8	102.0	.	.	.	.	.	.	.
Cc1cc(C)c2[nH]c(O)c(N=NC3=NC(=O)CS3)c2c1	115.8	11.8	?	269.6*[activator]	283.0*[activator]	.	0.4	100.2	94.7	99.7	96.6	120.0
Cc1cc(C)n(-c2cc(N3CCN(C(=O)c4cccc(Br)c4)CC3)ccc2[N+](=O)[O-])n1	101.8	.	101.7	103.8	100.2	.	.	.	.	.	.	.
COc1cccc2c1NC(C(=O)O)C1CC=CC21 (stereo unspecified)	54.1*	13.5	36.2*	63.3	69.9	69.9*	0.1	100.4	76.0	96.4	89.3	94.4
CCC(CC)NC(=O)c1cccc([N+](=O)[O-])c1C	137.9	11.8	113.5	237.2*[activator]	115.8	115.8*	-0.1	100.8	100.2	99.3	98.4	98.7
Cc1nnc(SCC2=C(C(=O)O)N3C(=O)C(NC(=O)C(C)n4nc(C(F)(F)F)cc4C)C3SC2)s1 (stereo unspecified)	105.5	8.4	108.3	111.9	109.8	.	.	.	.	.	.	.
Cc1sc2nc(COC(=O)CNC(=O)c3ccc(C(C)(C)C)cc3)[nH]c(=O)c2c1C	88.3	18.6	89.1	72.8	77.9	.	.	.	.	.	.	.
Cc1cc2cc(CCNC(=O)c3cccc([N+](=O)[O-])c3)c(=O)[nH]c2cc1C	61.2	16.1	36.5*	37.4	35.3*	.	0.5	100.2	100.1	99.7	99.0	104.2
CCOC(=O)/C=C(\C)Sc1cc(O)c2ccccc2c1O	50.3*	8.0	?	11.2*	80.9	80.9*	.	.	.	.	.	.
COC1CCN(C(=O)CC2C(=O)NCCN2CC(C)(C)C)CC1 (stereo unspecified)	17.3*	-10.5	2.1*	5.7*	10.0*	.	3.0	105.5	98.5	107.4	98.7	110.2
C=CCn1c(CNC(=O)c2ccccc2F)nnc1SCc1nc2ccccc2c(=O)[nH]1	.	2.5	.	.	.	.	-0.8	98.0	96.4	97.2	97.1	89.5
CCOC(=O)N1CCN(C(=O)CCCn2c(=S)[nH]c3ccccc3c2=O)CC1	.	.	.	.	.	.	0.4	102.2	98.2	106.8	102.8	102.5
CC(C)NCCCCOc1ccc(Br)cc1Cl	100.8	4.3	96.2	100.8	99.6	.	.	.	.	.	.	.
Cc1ccc(C)n1Cc1ccc(C(=O)O)cc1	68.3	.	48.8*	76.1	89.0	89.0*	.	.	.	.	.	.
Cc1c(C(=O)N/N=C/c2ccc(N(C)C)cc2)[nH]c2ccc(Cl)cc12	65.8	16.0	95.0	22.7*	94.0	94.0*	-0.6	97.7	94.7	99.0	99.6	82.1
O=C(NCCO)Nc1ccc2nc(-c3ccco3)c(-c3ccco3)nc2c1	48.3*	-1.4	39.5*	17.5*	66.2	66.2*	.	.	.	.	.	.
O=C(O)CC1(CC(=O)NCc2cc(F)cc3c2OCOC3)CCCCC1	128.9	16.5	?	150.5	156.7*[activator]	.	-2.1	98.0	101.2	94.0	93.7	90.1
Cc1ccc2cc(CCNS(=O)(=O)c3ccc(F)cc3)c(=O)[nH]c2c1	97.6	.	94.7	99.3	96.2	.	.	.	.	.	.	.
CC(=O)N1C(Nc2ccc(Cl)cc2)CCN1c1ccccc1 (stereo unspecified)	.	.	.	.	.	.	-1.2	101.9	98.2	97.7	100.8	87.8
CC(C)Oc1ccc(CCNC(=O)CC2C(=O)NCCN2C)cc1 (stereo unspecified)	99.7	14.8	?	96.4	91.2	.	.	.	.	.	.	.
O=C(CN1C(=O)c2ccccc2C1=O)Nc1ccc(S(=O)(=O)N2CCOCC2)cc1	101.3	12.5	99.6	97.2	97.8	.	.	.	.	.	.	.
Cc1cc(C)c(C(=O)OCCNC(=O)c2cccnc2)cc1C	97.0	.	184.4*[activator]	117.3	121.9	121.9*	-1.1	103.7	102.0	100.9	103.7	96.8
SMILES	RGS8-Gao reg	Calb biofilm kill	RGS7-Gao reg	RGS16-Gao	RGS4-Gao reg	RGS4-Gao HTS	Biotin-avidin	RGS8-Gao single	RGS7-Gao single	RGS16-Gao conf	RGS4-Gao confirm	RGS19-Gao conf
CN(C)CCNC(=O)/C(=C/c1ccc(-c2ccc(Cl)cc2)o1)NC(=O)c1ccccc1	162.5*[activator]	21.4	185.5*[activator]	132.8	182.5*[activator]	.	-0.3	103.4	96.8	100.5	98.9	89.4
CC(=O)N1CCN(c2ccc([N+](=O)[O-])c(-n3nc(C)cc3C)c2)CC1	59.8*	17.5	84.0	9.6	78.8	78.8*	-1.7	92.1	86.2	89.8	92.0	86.4
O=C(Nc1ccccc1)N(C1=NCCC1)c1ccccc1	101.2	18.9	?	102.8	103.8	.	.	.	.	.	.	.
Cc1cc(=O)oc2cc(OCC(=O)OCC(=O)Nc3c(C)n(C)n(-c4ccccc4)c3=O)ccc12	98.8	10.4	95.5	99.2	96.0	.	.	.	.	.	.	.
O=C(Cn1cccc1C(=O)c1ccccc1)NCc1ccc(Cl)cc1	100.1	20.1	99.5	102.6	101.1	.	.	.	.	.	.	.
CCN=C(Nc1ccc2c(c1)OCO2)SC1CC(=O)N(c2ccc(OC)cc2)C1=O (stereo unspecified)	99.5	11.2	102.0	100.2	101.4	.	.	.	.	.	.	.
COc1cccc(NC(=O)c2ccccc2-c2nc(-c3ccccc3)no2)c1	90.6	.	87.4	88.2	88.5	.	.	.	.	.	.	.
Cc1cccc(-c2nnc3sc(-c4ccccc4)nn23)c1	.	.	.	.	.	.	2.4	94.7	89.9	93.2	94.9	87.1
CC1(C)CC(C2N3CC4(C)CN2CC(C)(C3)C4=O)CCO1 (stereo unspecified)	146.5*[activator]	.	119.5	277.7	115.0	115.0*	0.0	101.5	102.9	104.2	102.9	94.5
CCOC(=O)c1cccc(-n2c(-c3ccc(OC)cc3)nc3nc4ccccc4nc32)c1	97.8	2.4	179.5*[activator]	100.6	107.8	107.8*	0.1	95.5	103.5	100.0	100.5	90.3
CNC(=O)c1ccsc1NC(=O)c1coc2ccccc2c1=O	12.0*	16.8	-6.6*	1.6*	9.9*	.	-0.2	100.2	89.5	98.6	92.7	77.7
COc1ccc(C(=O)c2cc([N+](=O)[O-])ccc2N2CCOCC2)cc1	86.7	-12.2	92.7	68.7	88.6	.	.	.	.	.	.	.
